Converted amounts (≈) assume the structure as drawn. Bridge positions count the residues as written; N and C are the ends. Square brackets hold non-standard residues; d marks the D form. Peptide text beside a SMILES is read from it. * marks the point of attachment. Octanoyl(7-Me) = CC(C)CCCCCC(=O)*; Myristoyl = CCCCCCCCCCCCCC(=O)*; Lauroyl = CCCCCCCCCCCC(=O)*; dOrn = NCCC[C@@H](N)C(=O)O; Orn = NCCC[C@H](N)C(=O)O; Hexanoyl = CCCCCC(=O)*; Butyryl = CCCC(=O)*
Assays:
Escherichia coli [1] = assay: Antibacterial activity against colistin-resistant Escherichia coli ATCC 25922 carrying MCR-1 gene assessed as inhibition of bacterial growth incubated for 18 hrs by CLSI protocol based method; type: functional
Method in brief: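 Broth microdilution MIC. MCR-1 strain grown from glycerol stock in TSB with kanamycin (16 h, 37 °C, 220 rpm), diluted 100-fold in the same medium and grown to OD600 about 0.5. Cells were diluted in MHB to 2×10^5 CFU/mL and added 1:1 to serial dilutions in MHB. Incubated 18 h, 37 °C, 600 rpm; visual lowest no-growth concentration; three technical replicates.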

Klebsiella pneumoniae = assay: Antibacterial activity against Klebsiella pneumoniae ATCC 13883 assessed as inhibition of bacterial growth incubated for 18 hrs by CLSI protocol based method; type: functional
Method in brief: (§1)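 Single colonies from blood agar (16 h, 37 °C) grown in TSB at 37 °C, 220 rpm to OD600 ~0.5, then diluted in MHB to 2×10^5 CFU/mL. Mixed with serial MHB dilutions of DMSO stocks in polypropylene plates, sealed, and incubated 18 h at 37 °C, 600 rpm. MIC was taken as the lowest concentration with no visible growth; three technical replicates.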

Escherichia coli [2] = assay: Antibacterial activity against Escherichia coli ATCC 25922 assessed as inhibition of bacterial growth incubated for 18 hrs by CLSI protocol based method; type: functional
Method in brief: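 Broth microdilution MIC. Strain streaked from glycerol stock on sheep blood agar (16 h, 37 °C); a colony was grown in TSB at 37 °C, 220 rpm, to OD600 about 0.5. Cells were diluted in MHB to 2×10^5 CFU/mL and added 1:1 to serial dilutions in MHB in polypropylene plates.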

Acinetobacter baumannii = assay: Antibacterial activity against Acinetobacter baumannii ATCC 17961 assessed as inhibition of bacterial growth incubated for 18 hrs by CLSI protocol based method; type: functional; method in brief: as §1
Pseudomonas aeruginosa = assay: Antibacterial activity against Pseudomonas aeruginosa PAO1 assessed as inhibition of bacterial growth incubated for 18 hrs by CLSI protocol based method; type: functional; method in brief: as §1
Staphylococcus aureus = assay: Antibacterial activity against Staphylococcus aureus USA300 assessed as inhibition of bacterial growth incubated for 18 hrs by CLSI protocol based method; type: functional; method in brief: as §1
Erythrocyte = assay: Hemolytic activity in sheep red blood cell assessed as hemolysis at 64 ug/ml incubated for 1 hrs relative to control; type: toxicity, cell-based, Ovis aries; details: at 64 µg/mL
Method in brief: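 Defibrinated sheep erythrocytes were washed five times in PBS with 0.002% Tween20 and normalized so the positive control read 2.5–3.0 at 415 nm. Cells were mixed with peptide at 64 µg/mL and held 1 h at 37 °C, shaking 500 rpm, then centrifuged. Supernatant A415 was background-corrected against buffer and expressed as % of 0.1% Triton X-100. Run in triplicate.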

Which MIC (Escherichia coli [1]) does the source give for CC[C@H](C)[C@@H]1NC(=O)[C@@H](NC(=O)[C@H](Cc2c[nH]c3ccccc23)NC(=O)[C@@H](CCCN)NC(=O)CNC(=O)[C@H](CCCN)NC(=O)[C@@H](CCCN)NC(=O)[C@@H](Cc2c[nH]c3ccccc23)NC(=O)[C@@H](Cc2ccc(O)cc2)NC(=O)[C@@H](CO)NC(=O)CCCCCC(C)C)[C@@H](C)OC(=O)CNC(=O)CNC(=O)[C@H](CC(N)=O)NC1=O ({Octanoyl(7-Me)}-[dS][dY][dW][dOrn][Orn]G[dOrn]WTINGG; ester 9-C) here?
Its MIC is 2 µg/mL (≈ 1.25 µM).

What about the MIC (Klebsiella pneumoniae) of the same molecule?
The MIC was 2 µg/mL (≈ 1.25 µM).

And the MIC (Escherichia coli [2])?
Its MIC is 2 µg/mL (≈ 1.25 µM).

And the MIC (Acinetobacter baumannii)?
The MIC was 2 µg/mL (≈ 1.25 µM).

And the MIC (Pseudomonas aeruginosa)?
Its MIC is 4 µg/mL (≈ 2.49 µM).

What about the MIC (Staphylococcus aureus) of the same molecule?
Its MIC is over 32 µg/mL.

What does the source list for CCCCCCCCCCCC(=O)N[C@H](CC(N)=O)C(=O)N[C@H](Cc1ccc(O)cc1)C(=O)N[C@H](Cc1c[nH]c2ccccc12)C(=O)N[C@H](CCCN)C(=O)N[C@@H](CCCN)C(=O)NCC(=O)N[C@H](CCCN)C(=O)N[C@@H](Cc1c[nH]c2ccccc12)C(=O)N[C@@H]1C(=O)N[C@@H]([C@@H](C)CC)C(=O)NCC(=O)N[C@@H](CO)C(=O)O[C@@H]1C (Lauroyl-[dN][dY][dW][dOrn][Orn]G[dOrn]WTIGS; ester 9-C)?
MIC (Escherichia coli [1]): 8 µg/mL (≈ 5.03 µM); MIC (Klebsiella pneumoniae): 8 µg/mL (≈ 5.03 µM); MIC (Escherichia coli [2]): 8 µg/mL (≈ 5.03 µM); MIC (Acinetobacter baumannii): 4 µg/mL (≈ 2.52 µM); MIC (Pseudomonas aeruginosa): 16 µg/mL (≈ 10.1 µM); MIC (Staphylococcus aureus): 32 µg/mL (≈ 20.1 µM)

COLISTIN was tested. Which Activity (Erythrocyte) did it give?
The Activity was under 0.1%.

CCCCCCCCCCCCCC(=O)N[C@H](CO)C(=O)N[C@H](Cc1ccc(O)cc1)C(=O)N[C@H](Cc1c[nH]c2ccccc12)C(=O)N[C@H](CCCN)C(=O)N[C@@H](CCCN)C(=O)NCC(=O)N[C@H](CCCN)C(=O)N[C@@H](Cc1c[nH]c2ccccc12)C(=O)N[C@@H]1C(=O)N[C@@H]([C@@H](C)CC)C(=O)N[C@@H](CC(N)=O)C(=O)NCC(=O)NCC(=O)O[C@@H]1C (Myristoyl-[dS][dY][dW][dOrn][Orn]G[dOrn]WTINGG; ester 9-C) was tested. Which MIC (Escherichia coli [1]) did it give?
Its MIC is 8 µg/mL (≈ 4.78 µM).

What about the MIC (Klebsiella pneumoniae) of the same molecule?
Its MIC is 8 µg/mL (≈ 4.78 µM).

And the MIC (Escherichia coli [2])?
The MIC was 8 µg/mL (≈ 4.78 µM).

What about the MIC (Acinetobacter baumannii) of the same molecule?
The MIC was 2 µg/mL (≈ 1.19 µM).

And the MIC (Pseudomonas aeruginosa)?
Its MIC is 8 µg/mL (≈ 4.78 µM).

And the MIC (Staphylococcus aureus)?
The MIC was 16 µg/mL (≈ 9.55 µM).

For CCCCCC(=O)N[C@H](CO)C(=O)N[C@H](Cc1ccc(O)cc1)C(=O)N[C@H](Cc1c[nH]c2ccccc12)C(=O)N[C@H](CCCN)C(=O)N[C@@H](CCCN)C(=O)NCC(=O)N[C@H](CCCN)C(=O)N[C@@H](Cc1c[nH]c2ccccc12)C(=O)N[C@@H]1C(=O)N[C@@H]([C@@H](C)CC)C(=O)N[C@@H](CC(N)=O)C(=O)NCC(=O)NCC(=O)O[C@@H]1C (Hexanoyl-[dS][dY][dW][dOrn][Orn]G[dOrn]WTINGG; ester 9-C), which MIC (Escherichia coli [1]) is on record?
The MIC was 8 µg/mL (≈ 5.12 µM).

What about the MIC (Klebsiella pneumoniae) of the same molecule?
The MIC was 8 µg/mL (≈ 5.12 µM).

And the MIC (Escherichia coli [2])?
Its MIC is 4 µg/mL (≈ 2.56 µM).

And the MIC (Acinetobacter baumannii)?
The MIC was 16 µg/mL (≈ 10.2 µM).

What about the MIC (Pseudomonas aeruginosa) of the same molecule?
The MIC was 4 µg/mL (≈ 2.56 µM).

What about the MIC (Staphylococcus aureus) of the same molecule?
Its MIC is over 32 µg/mL.

For CCCC(=O)N[C@H](CC(N)=O)C(=O)N[C@H](Cc1ccc(O)cc1)C(=O)N[C@H](Cc1c[nH]c2ccccc12)C(=O)N[C@H](CCCN)C(=O)N[C@@H](CCCN)C(=O)NCC(=O)N[C@H](CCCN)C(=O)N[C@@H](Cc1c[nH]c2ccccc12)C(=O)N[C@@H]1C(=O)N[C@@H]([C@@H](C)CC)C(=O)NCC(=O)N[C@@H](CO)C(=O)O[C@@H]1C (Butyryl-[dN][dY][dW][dOrn][Orn]G[dOrn]WTIGS; ester 9-C), which MIC (Escherichia coli [1]) is on record?
The MIC was 32 µg/mL (≈ 21.7 µM).

What about the MIC (Klebsiella pneumoniae) of the same molecule?
Its MIC is 8 µg/mL (≈ 5.41 µM).

And the MIC (Escherichia coli [2])?
Its MIC is 32 µg/mL (≈ 21.7 µM).

What about the MIC (Acinetobacter baumannii) of the same molecule?
Its MIC is 32 µg/mL (≈ 21.7 µM).

And the MIC (Pseudomonas aeruginosa)?
Its MIC is 16 µg/mL (≈ 10.8 µM).

What about the MIC (Staphylococcus aureus) of the same molecule?
Its MIC is over 32 µg/mL.

Which MIC (Escherichia coli [1]) does the source give for CCCCCC(=O)N[C@H](CC(N)=O)C(=O)N[C@H](Cc1ccc(O)cc1)C(=O)N[C@H](Cc1c[nH]c2ccccc12)C(=O)N[C@H](CCCN)C(=O)N[C@@H](CCCN)C(=O)NCC(=O)N[C@H](CCCN)C(=O)N[C@@H](Cc1c[nH]c2ccccc12)C(=O)N[C@@H]1C(=O)N[C@@H]([C@@H](C)CC)C(=O)NCC(=O)N[C@@H](CO)C(=O)O[C@@H]1C (Hexanoyl-[dN][dY][dW][dOrn][Orn]G[dOrn]WTIGS; ester 9-C) here?
The MIC was 8 µg/mL (≈ 5.31 µM).

And the MIC (Klebsiella pneumoniae)?
Its MIC is 4 µg/mL (≈ 2.66 µM).

And the MIC (Escherichia coli [2])?
Its MIC is 8 µg/mL (≈ 5.31 µM).

And the MIC (Acinetobacter baumannii)?
Its MIC is 16 µg/mL (≈ 10.6 µM).

What about the MIC (Pseudomonas aeruginosa) of the same molecule?
The MIC was over 32 µg/mL.

What about the MIC (Staphylococcus aureus) of the same molecule?
Its MIC is over 32 µg/mL.
